Results from publication PMC3625046 (Bioorganic & medicinal chemistry letters, 2013).

Key:
[1] = test system: human foreskin fibroblasts; assay: Toxicity to human foreskin fibroblasts; assay type: cell-based
[2] = test system: T. gondii (Pru strain expressing firefly luciferase); assay: T. gondii murine infection model; assay type: in vivo, mice
Summary of the method: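 Mice infected intraperitoneally with 2x10⁴ Pru-strain T. gondii tachyzoites expressing firefly luciferase. Animals imaged daily by bioluminescence after intraperitoneal luciferin (3mg). Parasite burden in treated mice compared with a DMSO control group on day 6 post-infection. Three separate replicate experiments, analysed singly and pooled; ANOVA with group and run as factors.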

[3] = test system: P. falciparum strain D6 (CDC/Sierra Leone); assay: SYBR Green assay, P. falciparum strain D6; assay type: cell-based, Plasmodium falciparum; details: chloroquine sensitive D6 strain
[4] = test system: P. falciparum strain TM91C235 (WRAIR, Thailand; chloroquine resistant); assay: SYBR Green assay, P. falciparum strain C235; assay type: cell-based, Plasmodium falciparum
[5] = target: T1, Toxoplasma gondii enoyl reductase (TgENR) (Toxoplasma gondii, UniProt Q6UCJ9); assay: TgENR enzyme assay; assay type: biochemical; details: read-out: Inhibition (%) at 1 µM
T1 sequence (Q6UCJ9 28-417): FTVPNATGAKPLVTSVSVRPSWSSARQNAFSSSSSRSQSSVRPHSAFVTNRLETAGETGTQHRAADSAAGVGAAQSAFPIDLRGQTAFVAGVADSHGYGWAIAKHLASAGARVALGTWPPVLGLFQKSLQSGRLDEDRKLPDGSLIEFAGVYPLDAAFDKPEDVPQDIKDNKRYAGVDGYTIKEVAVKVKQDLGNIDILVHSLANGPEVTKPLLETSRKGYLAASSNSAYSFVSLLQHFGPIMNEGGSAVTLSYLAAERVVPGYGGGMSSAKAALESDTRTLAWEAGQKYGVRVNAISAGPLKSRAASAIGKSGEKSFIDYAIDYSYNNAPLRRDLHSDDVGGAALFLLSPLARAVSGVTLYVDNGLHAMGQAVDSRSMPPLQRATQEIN

Toxoplasma gondii = details: read-out: IC50, growth of T. gondii parasites; cited from earlier work

| Structure (SMILES) | Toxicity [1] [µM] | other results |
| --- | --- | --- |
| Oc1cc(Cl)ccc1Oc1ccc2ccccc2c1 [Compound 2] | >10 | – |
| Oc1cc(Cl)ccc1Oc1ccc(C(F)(F)F)cc1Cl [Compound 3] | >10 | – |
| CN1CCN(c2ccc(Oc3ccc(Cl)cc3O)cc2)CC1 [Compound 5a] | >10 | – |
| Oc1cc(Cl)ccc1Oc1ccc(N2CCOCC2)cc1 [Compound 5b] | >10 | – |
| CC(=O)N1CCN(c2ccc(Oc3ccc(Cl)cc3O)cc2)CC1 [Compound 5c] | >10 | efficacy at lower dose ([2]; 50mg/kg): not effective; toxicity in infected mice ([2]; 75mg/kg, by the seventh day after infection): toxic; solubility of higher dose ([2]; 100mg/kg): not completely soluble; activity against P. falciparum D6 [3]: inactive; activity against P. falciparum C235 [4]: inactive |
| CN1CCN(Cc2ccc(Oc3ccc(Cl)cc3O)cc2)CC1 [Compound 5d] | >10 | – |
| O=S(=O)(c1ccc(Oc2ccc(Cl)cc2O)cc1)N1CCCC1 [Compound 7a] | >10 | – |
| O=S(=O)(c1ccc(Oc2ccc(Cl)cc2O)cc1)N1CCCCC1 [Compound 7b] | >10 | – |
| Cn1cc(C(=O)Nc2ccc(Cl)cc2O)c(C(F)(F)F)n1 [Compound 10] | >10 | – |
| CNC(=O)c1ccc(Oc2ccc(Cl)cc2O)o1 [Compound 14a] | >10 | – |
| Cc1cc(NC(=O)c2ccc(Oc3ccc(Cl)cc3O)o2)no1 [Compound 14b] | >10 | – |
| CC(=O)N1CCN(C(=O)c2ccc(Oc3ccc(Cl)cc3O)o2)CC1 [Compound 14c] | >10 | – |
| O=C(O)c1ccc(Oc2ccc(Cl)cc2O)s1 [Compound 16] | >10 | – |
| CC(C)(C)OC(=O)N1CCN(C(=O)c2ccc(Oc3ccc(Cl)cc3O)s2)CC1 [Compound 17b] | >10 | – |
| O=C(c1ccc(Oc2ccc(Cl)cc2O)s1)N1CCNCC1 [Compound 17c] | >10 | – |
| CC(=O)N1CCN(Cc2ccc(Oc3ccc(Cl)cc3O)s2)CC1 [Compound 18] | >10 | – |
| Oc1cc(Cl)ccc1Oc1ccc2ncccc2c1 [Compound 19] | >10 | – |
| Oc1cc(Cl)ccc1Oc1ccc(Cl)cc1Cl [Triclosan] | >10 | inhibition at 1 µM [5]: 98%; IC50 (Toxoplasma gondii): ~200 nM |
